Values joined by “and” are separate entries in the source; they are usually repeats but may differ in a detail not shown here. Equal entries are not always repeated.
What was measured:
Mus musculus [1] = test: BDF1 male mice were administered with the compound and number of survivors was determined at a dose 200 mg/kg ip out of 10 tested; format: functional; settings: route intraperitoneal
Method in brief: (§1)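 Male BDF1 mice were iron-loaded by transfusion of canine red cells. The cells were heparinised, washed twice in isotonic saline and heated at 50 °C for 30 min. Dosing started two days after the last transfusion, once daily for 7 consecutive days. Compounds were given in distilled water or as a fine aqueous suspension with Polysorbate 80 (2% final). Toxic signs were recorded daily and survivors counted per group.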

Mus musculus [2] = test: BDF1 male mice were administered with 200 mg/kg poand percent change in iron levels was determined in Urine; format: functional
Method in brief: (§2)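 Hypertransfused male BDF1 mice (canine red cells, washed and heated at 50 °C for 30 min) were dosed orally for 7 days with compound in distilled water or a fine suspension with Polysorbate 80 (2% final). Daily group urine and pooled feces (1 N HCl digest, 90 °C, 30 min, triplicate) were collected, and liver and spleen were homogenized. Iron was measured by atomic absorption and reported as % change vs transfused control.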

Mus musculus [3] = test: BDF1 male mice were administered with 200 mg/kg po and percent change in iron levels was determined in Feces; format: functional; method in brief: as §2
Mus musculus [4] = test: BDF1 male mice were administered with 200 mg/kg ip and percent change in iron levels was determined in Liver; format: functional; settings: route intraperitoneal
Method in brief: (§3)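 Male BDF1 mice made iron-overloaded by transfusion of washed, heat-treated (50 °C, 30 min) canine red cells. Dosing began 2 days after the last transfusion, once daily for 7 days, in distilled water or 2% Polysorbate 80 suspension. Daily group urine was collected. Pooled feces were digested in 1 N HCl (90 °C, 30 min). Liver and spleen were homogenized in saline. Iron was measured by atomic absorption and expressed as % change vs transfused controls.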

Mus musculus [5] = test: BDF1 male mice were administered with 200 mg/kg ip and percent change in iron levels was determined in Feces; format: functional; settings: route intraperitoneal; method in brief: as §3
Mus musculus [6] = test: BDF1 male mice were administered with the compound and number of survivors was determined at a dose 200 mg/kg peroral out of 10 tested; format: functional; settings: route oral; method in brief: as §1
Mus musculus [7] = test: BDF1 male mice were administered with 200 mg/kg po and percent change in iron levels was determined in Spleen; format: functional; method in brief: as §2
Mus musculus [8] = test: BDF1 male mice were administered with 200 mg/kg ip and percent change in iron levels was determined in Spleen; format: functional; settings: route intraperitoneal; method in brief: as §3
Mus musculus [9] = test: BDF1 male mice were administered with 200 mg/kg ip and percent change in iron levels was determined in Urine; format: functional; settings: route intraperitoneal; method in brief: as §3
Mus musculus [10] = test: BDF1 male mice were administered with 200 mg/kg po and percent change in iron levels was determined in Liver; format: functional; method in brief: as §2
[11] = First order rate constant was determined Spectrophotometrically at pH 7.5 in the presence of Fe(III)
Mus musculus [12] = test: BDF1 male mice were administered with 200 mg/kg orally and percent change in iron levels was determined in liver; format: functional; settings: route oral; method in brief: as §3
[13] = Half life was determined at pH 10.5 in the presence of Fe(III) Half life was determined Titrimetrically; format: ADME; settings: pH 7.5; in the assay text read “pH 7.5” for “pH 10.5”
Method in brief: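 Metal and chelator were each 5 × 10⁻⁴ M. Constant pH was held with 0.05 M NaOH. Hydrolysis rate came from base consumption, with first-order kinetics.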

Mus musculus [14] = test: BDF1 male mice were administered with 25 mg/kg orally and percent change in iron levels was determined in faeces; format: functional, Feces; settings: dose 100 mg/kg; route intraperitoneal; in the assay text read “100 mg/kg intraperitoneally” for “25 mg/kg orally”
Mus musculus [15] = test: BDF1 male mice were administered with 100 mg/kg orally and percent change in iron levels was determined in spleen; format: functional; settings: route intraperitoneal, in the assay text read “intraperitoneally” for “orally”; method in brief: as §3
[16] = First order rate constant was determined Titrimetrically) at pH 7.5 in the presence of Fe(III)
Mus musculus [17] = test: BDF1 male mice were administered with 200 mg/kg orally and percent change in iron levels was determined in spleen; format: functional; settings: route oral; method in brief: as §3
Mus musculus [18] = test: BDF1 male mice were administered with the compound and number of survivors was determined at a dose 100 mg/kg intraperitoneally out of 10 tested; format: functional; settings: route intraperitoneal; method in brief: as §1
Mus musculus [19] = test: BDF1 male mice were administered with 25 mg/kg orally and percent change in iron levels was determined in urine; format: functional; settings: dose 100 mg/kg; route intraperitoneal; in the assay text read “100 mg/kg intraperitoneally” for “25 mg/kg orally”
[20] = Half life was determined at pH 7.5 in the presence of Fe(III) Half life was determined Spectrophotometrically
Mus musculus [21] = test: BDF1 male mice were administered with 200 mg/kg orally and percent change in iron levels was determined in faeces; format: functional, Feces; settings: route oral; method in brief: as §3

CC(C)(C)OC(=O)CN(CCN(CC(=O)OC(C)(C)C)Cc1ccccc1O)Cc1ccccc1O
No. of survivors (Mus musculus [1]): 10
Iron change (Mus musculus [2]): -27%
Iron change (Mus musculus [3]): -13%
Iron change (Mus musculus [4]): 10%
Iron change (Mus musculus [5]): -1%
No. of survivors (Mus musculus [6]): 10
Iron change (Mus musculus [7]): 5%
Iron change (Mus musculus [8]): -5%
Iron change (Mus musculus [9]): -1%
Iron change (Mus musculus [10]): 6%

CCOC(=O)CN(CCN(CC(=O)OCC)Cc1ccccc1O)Cc1ccccc1O
10E2 k1 [11]: 1.14 min⁻¹
Iron change (Mus musculus [12]): -49% and -63%
half-life [13]: 34.8 min
No. of survivors (Mus musculus [6]): 8
Iron change (Mus musculus [14]): 26%
Iron change (Mus musculus [15]): 4%
10E2 k1 [16]: 1.99 min⁻¹
Iron change (Mus musculus [17]): -34%
No. of survivors (Mus musculus [18]): 10
Iron change (Mus musculus [19]): 240%
half-life [20]: 60.6 min
Iron change (Mus musculus [21]): -77%

Reference: ChEMBL document CHEMBL1123309, “Esters and lactones of phenolic amino carboxylic acids: prodrugs for iron chelation” (J Med Chem, 1986)
